Bioassay records as filed in PubChem BioAssay.
rRNA inh HTS: reduced GFP signal of wild-type E. coli, primary screen, bacterial rRNA inhibitor project, GFP/RFP fluorescence, OD600, single point; GFP signal change (wild-type ribosome), % (concentration not given with the values); E. coli WT GFP vs humanized-ribosome RFP mutants, 24 h; active compounds read low; DMSO median 0, no signal -100; 350,000 tested, 1.6% active;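 active means significant combined selectivity score with lowered wild-type GFP, culture density cut under 30%, mutant RFP and density less affected; inactive means any of these conditions unmet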
FGF22 binding-1: binders of human FGF22 protein, primary screen, FGF22 synaptogenesis inhibitor project, biophysical, thermal shift, single point; activity (Tm shift, normalised), % at 9.99 µM; AID 651658, 2012; recombinant FGF22 thermal shift, SYPRO orange fluorescence; percent of sucrose octasulfate shift, DMSO zero; 340,000 tested, 1.5% active;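 active means mean Tm shift, scaled 0 neutral to 100 positive control, at about 1.3% or above, every replicate too, limit read from the data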
Target sequence (Q9HCT0 whole entry, looked up): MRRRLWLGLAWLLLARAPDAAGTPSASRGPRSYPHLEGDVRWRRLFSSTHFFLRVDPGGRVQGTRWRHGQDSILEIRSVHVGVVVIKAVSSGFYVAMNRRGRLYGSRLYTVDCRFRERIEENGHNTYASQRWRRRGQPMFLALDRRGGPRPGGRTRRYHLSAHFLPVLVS
PglD inh: C. jejuni PglD acetyltransferase inhibitors, primary screen, biochemical, DTNB colorimetric, single point; 360,000 tested, 0.098% active; purified PglD enzyme, DTNB colorimetric CoA detection; inhibition, % at 12.5 µM; AID 602405, 2012; UDP-N-acetylbacillosamine N-acetyltransferase PglD (Campylobacter jejuni); in the data active means inhibition above about 16%, passing the limit was not always enough
PGC1a acetyl inh: inhibitors of PGC1a acetylation signal, primary screen, cell-based, U2OS, AlphaScreen, inhibitor mode; 350,000 tested, 0.17% active; AlphaScreen anti-acetyl-lysine; with virally co-expressed GCN5 acetyltransferase; inhibition, % at 15.6 µM;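 active means every replicate shows inhibition of at least 40%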
Cneo AK release: Cryptococcus neoformans cell lysis inducers, primary screen, AK release luminescence, single concentration | 360,000 tested, 0.2% active | lysis activity, % at 15 µM | C. neoformans lysis, adenylate kinase release luminescence, 4 h; normalised: neutral wells 0, clomiphene wells 100;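 active means mean lysis activity across replicates of at least 80%, whatever share of replicates individually reach that level; inactive means mean lysis activity below 80%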
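Material – Cryptococcus neoformans yeast cells · Quantity – 5 × 10^6 yeast cells/mL · Buffer or medium – YPD medium · Compound – single dose · Timing – 4 h static compound exposure, 37 °C, read 1 h post-reagent · Signal – adenylate kinase release luminescence · Read-out basis – lysis from increased AK signal · Benchmarks – Clomiphene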
Vif imaging: HIV Vif self-association inhibitors, primary screen, imaging, HEK293T, single point; inhibition, % at 7.49 µM; AID 602346, 2012; 340,000 tested, 0.35% active; HEK293T cells, Vif self-association by quenched fluorescence, 24 h; in the data active means inhibition above about 50%, passing the limit was not always enough
FGF22 binding-2: binders of human FGF22 protein, dose response, FGF22 synaptogenesis inhibitor project, biophysical, thermal shift, cherry-pick retest; shares compounds with FGF22 binding-1; recombinant FGF22 thermal shift, SYPRO orange fluorescence; thermal shift activity, °C (ΔTm) at 38 µM; 1,000 tested, 2% active; AID 720646, 2013;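 active means fitted rise in melting shift crosses a set limit at or below the top valid dose tested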
FGF22 TSA: binders of human FGF22 protein, dose response, FGF22 synaptogenesis inhibitor project, biophysical, thermal shift, dry powder | shares compounds with FGF22 binding-1 | Thermal shift assay, SYPRO orange, melting temperature shift | Tm shift (activity), % at 38 µM | 50 tested, under 10 active | AID 743017, 2013;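 active means compounds whose fitted dose curve of melting temperature shift rises past a set threshold within the tested doses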
TSA no protein: compound-only thermal shift signal without protein, dose response, artefact control for FGF22 binder project, biochemical, cherry-picked samples, RT-PCR instrument. compound-only SYPRO orange thermal shift counter-screen, no protein. AC50, µM (doses to about 38 µM). AID 743019, 2013. shares compounds with FGF22 binding-1. 1,000 tested, 2% active;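 active means rising signal whose fitted curve reaches the 0.54 level within the top valid dose, showing a melting point, actives reach about 13 µM in these data; inactive means the rest, including activity in the opposite direction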; further: value is where the raw curve crosses a fixed level and not half-maximal
Large screens that a line does not name were inactive (follow-up assays come after a bar, where shown). The list is not random: actives were taken first. Their share in the collection is about 2.9%.

CCn1cc(/C=N\NC(=O)c2c[nH]c3ccccc23)c(C)n1	none (no result: rRNA inh HTS, FGF22 binding-1, PglD inh, PGC1a acetyl inh, Cneo AK release)
C[C@@H]1CN([C@@H](C)CO)C(=O)c2cc(C#CC3CC3)cnc2O[C@H]1CN(C)C(=O)C1CCCCC1	none (no result: FGF22 binding-1, PglD inh, Cneo AK release, Vif imaging)
COc1ncc(-c2cccc3nccn23)c(OC)n1	none
C[C@H]1CN([C@@H](C)CO)C(=O)c2cc(NC(=O)C3CCCCC3)ccc2O[C@@H]1CN(C)S(=O)(=O)c1cn(C)cn1	none (no result: Vif imaging)
CCCSc1ncnc2[nH]ncc12	FGF22 binding-1 46.2 | FGF22 binding-2 inactive | TSA no protein inactive
C[C@@H]1CN([C@@H](C)CO)S(=O)(=O)c2ccc(Br)cc2O[C@H]1CN(C)C(=O)c1cnccn1	none (no result: Vif imaging)
O=C(N/N=C/c1cccc(Oc2ccccc2)c1)c1cccc(O)c1	FGF22 binding-1 1.5 (no result: PGC1a acetyl inh) | FGF22 binding-2 inactive | FGF22 TSA inactive | TSA no protein inactive
CCOc1ccc(-c2cc(C(=O)N/N=C/c3cccnc3)c3ccccc3n2)cc1	FGF22 binding-1 2.5 | FGF22 binding-2 inactive | TSA no protein inactive
C[C@@H]1CN([C@H](C)CO)C(=O)c2cc(NC(=O)Nc3ccc(C(F)(F)F)cc3)ccc2O[C@@H]1CN(C)Cc1ccc(C(=O)O)cc1	FGF22 binding-1 1.4 (no result: Vif imaging) | FGF22 binding-2 inactive | TSA no protein inactive
Cc1ccc(S(=O)(=O)N(C)C[C@@H]2Oc3ccc(NC(=O)Nc4cccc5ccccc45)cc3C(=O)N([C@@H](C)CO)C[C@@H]2C)cc1	none (no result: FGF22 binding-1, PglD inh, Cneo AK release, Vif imaging)
C[C@H]1CN([C@@H](C)CO)C(=O)Cc2cc(NC(=O)Nc3ccc4c(c3)OCO4)ccc2O[C@@H]1CN(C)Cc1ccc(-c2ccccc2)cc1	none (no result: Vif imaging)
C/C=C/c1ccc([C@@H]2[C@H](C#N)N(C(=O)CN3CCOCC3)[C@H]2CO)cc1	FGF22 binding-1 2.3 (no result: Vif imaging) | FGF22 binding-2 inactive | TSA no protein inactive
CCOC(=O)c1sc(NC(=O)Nc2ccccc2)cc1C	FGF22 binding-1 2.1 (no result: rRNA inh HTS, PglD inh, PGC1a acetyl inh, Cneo AK release) | FGF22 binding-2 inactive | TSA no protein inactive
O=C(CN1CCCC1)Nc1ccc(OC(F)(F)F)cc1	FGF22 binding-1 26.4 | FGF22 binding-2 inactive | TSA no protein inactive
CCOC(=O)NC(=S)Nc1cccc(C)n1	none (no result: rRNA inh HTS, PGC1a acetyl inh, Vif imaging)
COc1c(O)ccc(/C=C(\C#N)c2nc3ccccc3[nH]2)c1[N+](=O)[O-]	FGF22 binding-1 1.4 | FGF22 binding-2 inactive | TSA no protein inactive
O=C(CSc1nc2nc(-c3cccs3)cc(C(F)(F)F)c2c(=O)[nH]1)Nc1ccc(F)c(F)c1	none (no result: PglD inh, Cneo AK release)
C/C=C/c1ccc2c(c1)O[C@@H](CN(C)Cc1ccncc1)[C@@H](C)CN([C@@H](C)CO)S2(=O)=O	FGF22 binding-1 1.6 (no result: Vif imaging) | FGF22 binding-2 inactive | TSA no protein inactive
CN1CCN(C(=O)C[C@H]2C=C[C@H](NC(=O)c3ccc4c(c3)OCO4)[C@H](CO)O2)CC1	FGF22 binding-1 1.5 (no result: Vif imaging) | FGF22 binding-2 inactive | TSA no protein inactive
O=C(Nc1cccc(Cl)c1)N1C[C@H]2[C@@H](c3ccccc31)[C@H](CO)N2CC1CCOCC1	none (no result: Vif imaging)
COc1cccc(NC(=O)OCCN2CCN(Cc3ccccc3)CCC2=O)c1	FGF22 binding-1 1.5 | FGF22 binding-2 inactive | TSA no protein inactive
C[C@@H]1CCCCO[C@H](CN(C)C(=O)NC2CCCCC2)[C@H](C)CN([C@H](C)CO)C(=O)c2cc(NS(C)(=O)=O)ccc2O1	none (no result: Vif imaging)
COc1ccc2cc(CCNC(=O)c3cc4ccccc4o3)c(=O)[nH]c2c1	FGF22 binding-1 1.8 | FGF22 binding-2 inactive | TSA no protein inactive
O=c1oc(-c2ccc(O)c(O)c2)cc2cc(O)cc(O)c12	FGF22 binding-1 1.5 (no result: rRNA inh HTS) | FGF22 binding-2 inactive | TSA no protein inactive
Cc1cc(C)n2nc(C(=O)OCC(=O)Nc3ccc(Cl)cc3)nc2n1	none (no result: PGC1a acetyl inh)
COc1cc2c(cc1OC)CN(CC(=O)Nc1ccccc1C#N)CC2	none (no result: rRNA inh HTS, FGF22 binding-1)
CN1/C(=C\C(=O)c2cccc([N+](=O)[O-])c2)Sc2ccccc21	FGF22 binding-1 2.2 (no result: PGC1a acetyl inh) | FGF22 binding-2 inactive | TSA no protein inactive
CC(C)NC(=O)N(C)C[C@@H]1Oc2ncc(-c3ccc(C(=O)N(C)C)cc3)cc2C(=O)N([C@H](C)CO)C[C@@H]1C	none (no result: Vif imaging)
CN(C(=O)c1ccc(OC2CCN(S(=O)(=O)N(C)C)CC2)cc1)C1CCCCC1	none (no result: PglD inh, Cneo AK release)
Cc1ccc(CNC(=S)Nc2ccc(OC(F)F)cc2C)cc1	none (no result: PglD inh, PGC1a acetyl inh, Cneo AK release)
O=C(CNS(=O)(=O)c1ccccc1)OCC(=O)c1c[nH]c2ccccc12	FGF22 binding-1 2.1 | FGF22 binding-2 inactive | TSA no protein inactive
Cc1ccc(C)c(N2CCN(C(=O)C34CC5CC(C3)CC(n3nnc(C)n3)(C5)C4)CC2)c1	FGF22 binding-1 16.3 (no result: PglD inh, Cneo AK release) | FGF22 binding-2 inactive | TSA no protein inactive
O=S(=O)(c1cccc(F)c1)N1CC[C@@H]2[C@@H](CO)Nc3ccc(-c4cccc(F)c4)cc3[C@@H]21	none (no result: Vif imaging)
C[C@@H]1CN([C@@H](C)CO)C(=O)c2cc(NC(=O)Nc3ccc(C(F)(F)F)cc3)ccc2O[C@@H]1CN(C)Cc1ccc(C(=O)O)cc1	FGF22 binding-1 2.5 (no result: Vif imaging) | FGF22 binding-2 inactive | TSA no protein inactive
Cc1noc(C)c1S(=O)(=O)Nc1ccc2c(c1)C(=O)N([C@@H](C)CO)C[C@@H](C)[C@@H](CN(C)CC1CCCCC1)OCCCC[C@H](C)O2	none (no result: PGC1a acetyl inh, Vif imaging)
NC(=O)[C@H]1[C@@H]2C(=O)O[C@@H](c3ccccc3)[C@@H](c3ccccc3)N2[C@@H](c2ccc(OCCO)cc2)[C@]12C(=O)Nc1ccc(C#CC3(O)CCCCCC3)cc12	none (no result: rRNA inh HTS, Vif imaging)
Cc1cc(Br)ccc1OCC(=O)NNC(=O)c1ccc(NC(=O)C2CC2)cc1	none
CN(C)c1ccnc2sc(C(=O)c3ccc(Br)cc3)c(N)c12	none (no result: PglD inh, PGC1a acetyl inh, Cneo AK release)
Cc1noc(C)c1NC(=O)Nc1ccc2c(c1)C(=O)N([C@@H](C)CO)C[C@H](C)[C@@H](CN(C)Cc1ccc(C(F)(F)F)cc1)OCCCC[C@H](C)O2	none (no result: Vif imaging)
O=C(NCC(=O)N(CC1CCCO1)C(C(=O)NC1CCCCC1)c1cccnc1)c1cccs1 (stereo not given)	FGF22 binding-1 18.0 (no result: PGC1a acetyl inh) | FGF22 binding-2 inactive | TSA no protein inactive
